HNF4A DNA FP: change in binding of human HNF4 alpha to DNA. actives 0.3% (n = 360,000). activity change, % at 10 µM. P41235. HNF4a-FITC DNA binding, fluorescence polarization, 1 h. AID 1224865; in the data active = activity change above about 30%, passing the limit was not always enough
IDE cell inh: cellular human IDE inhibition. AID 434962. HEK cells, FAbetaB cleavage, fluorescence polarization. actives 0.41% (n = 320,000). inhibition, % at 5.59 µM;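 active = percent inhibition above the average of all tested compounds plus 3 SD, set per screening campaign, cut at about 16% in these data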;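 also: IDE supplied by intact live HEK cells; FP after avidin binding of uncleaved biotin substrate so inhibition keeps polarization high; 0% = DMSO wells and 100% = 60 µM reference IDE inhibitor Ii1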
CSN inh: CSN deneddylation inhibition; Q92905; Purified CSN, SCF-Nedd8-OG deneddylation, fluorescence polarization; inhibition, % at 12.5 µM; actives 0.38% (n = 360,000); AID 651999;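 active = pattern-corrected inhibition above about 35%, with an unprinted fluorescence ratio check between 0.5 and 1.5, limit read from the data, passing the limit was not always enough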;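 also: 0% = enzyme with substrate and 100% = substrate without enzyme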
Target sequence (Q92905 whole entry, looked up, one chain of several): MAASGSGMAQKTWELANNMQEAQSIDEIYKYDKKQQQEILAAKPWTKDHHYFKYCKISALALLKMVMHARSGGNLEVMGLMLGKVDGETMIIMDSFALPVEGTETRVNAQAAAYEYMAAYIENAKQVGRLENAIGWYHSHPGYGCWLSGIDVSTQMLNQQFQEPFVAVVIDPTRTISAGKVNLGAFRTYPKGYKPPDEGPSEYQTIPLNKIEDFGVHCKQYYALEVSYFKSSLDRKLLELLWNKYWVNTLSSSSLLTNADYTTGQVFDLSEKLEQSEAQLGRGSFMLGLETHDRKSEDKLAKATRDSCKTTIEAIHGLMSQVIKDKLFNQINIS
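Test system: purified human Csn5 enzyme expressed in HEK293T cells. Amount: 0.24 nM enzyme. Reagent: SCFSkp2-Nedd8OG substrate at 10 nM final. Schedule: 90 min incubation of compound, enzyme and substrate at room temperature. Detection: fluorescence polarization. Read-out: % inhibition of substrate cleavage by Csn5.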
TbMetRS inhib: blocks T. brucei methionyl-tRNA synthetase activity. purified T. brucei MetRS, ATP depletion, Kinase-Glo luminescence. inhibition, % at 11.9 µM. actives 0.4% (n = 360,000). AID 624268;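 active = inhibition above a per-plate cutoff of the control wells' mean inhibition plus 3 SD, cut at about 5.5% in these data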;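 also: 0% = DMSO wells median and 100% = median of wells with control inhibitor compound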
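Material: T. brucei methionyl-tRNA synthetase, purified; reagent: substrates ATP, L-methionine and bulk Escherichia coli tRNA; dosing: 11.9 µM single point; timing: 15 min plus 2 h at 25 °C; detection: luminescence of leftover ATP; evaluation: % inhibition; control set: DMSO-only wells as low control; replicates: singlicate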
TPT1 inh: blocks Candida albicans tRNA 2'-phosphotransferase; recombinant caTPT1, FP RNA substrate dephosphorylation; inhibition, % at 5 µM; actives 0.81% (n = 300,000);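 active = inhibition above the mean of all tested compounds plus 3 SD, set per screening campaign, cut at about 24% in these data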;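 also: plate controls were DMSO alone for no effect and ferristatin control at 100 nM for full effect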
IDE cell activ: activators of human insulin-degrading enzyme in cells. actives 0.073% (n = 340,000). activation, % at 5.96 µM. P14735. HEK cells, FAbeta-B cleavage, fluorescence polarization; 0% vehicle, 100% cell-free pure enzyme wells;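 active = activation above the mean of all tested compounds plus 3 SD, set per screening campaign, cut at about 17% in these data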
TPT1 inh confirm: confirmation of Candida albicans TPT1 inhibitors. shares compounds with TPT1 inh. recombinant caTPT1, fluorescence polarization, RNase T1 coupled. inhibition, % at 5 µM. actives 74% (n = 2,400). AID 2149;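 active = inhibition above the primary screen limit, the mean inhibition of all tested compounds plus 3 SD, cut at about 25% in these data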
RNase T1 counter: counter-screen for TPT1 inhibitors: inhibitors of Aspergillus oryzae RNase T1 | shares compounds with TPT1 inh | inhibition, % at 5 µM | actives 83% (n = 2,400) | RNase T1 cleavage, fluorescence polarization, 1536-well;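 active = inhibition above the solvent-only control well mean plus 3 SD, limit set per screening run, cut at about 23% in these data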;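 also: plate controls were DMSO wells with enzyme for no effect and wells without RNase T1 for full effect; inhibitors block cleavage so intact labeled substrate keeps polarization high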
Target sequence (P00651 whole entry, looked up): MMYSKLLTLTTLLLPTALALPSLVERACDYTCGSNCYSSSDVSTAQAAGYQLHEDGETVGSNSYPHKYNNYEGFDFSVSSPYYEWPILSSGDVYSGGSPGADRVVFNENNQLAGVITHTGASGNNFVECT
Active calls of the source: *; nt = no result given. A selection: hits, their analogues and other compounds. The true share with any hit is near 1.7%.

SMILES | HNF4A DNA FP | IDE cell inh | CSN inh | TbMetRS inhib | TPT1 inh | IDE cell activ | TPT1 inh confirm | RNase T1 counter
Cn1c(COc2ccccc2)nnc1SCc1nc2ccccc2[nH]1 | -2 | 3 | 0 | 1 | 3 | 6 | nt | nt
CCc1ccc(C2C(C#N)=C(N)SC(N)=C2C#N)s1 | 122 | 13 | 50 | -1 | 91* | -10 | 80* | 89*
CCn1c(SCC(=O)c2c[nH]c3ccccc23)nnc1-c1cccs1 | 19 | 4 | 15 | 1 | 25* | -3 | 25* | 35*
COc1cccc2cc(C(=O)C3=C(O)C(=O)N(c4cc(C)on4)C3c3cccs3)oc12 (stereo not given) | 5 | 8 | 14 | 0 | 31* | 1 | 23 | 36*
CN(C(=O)c1cccc(NC(=O)Cc2ccc(NC(=O)C3CCN(C(=O)CCc4ccccc4)CC3)cc2)c1)C1CC1 | 0 | nt | 0 | -1 | nt | -6 | nt | nt
O=C(O)c1ccc(-c2ccc(/C=c3/sc4nc5ccccc5n4c3=O)o2)cc1Cl | 57* | 4 | 107* | 0 | 49* | -1 | 120* | 122*
COc1ccc(CCN2Cc3c(cccc3[N+](=O)[O-])C2=O)cc1OC | -2 | 1 | 3 | -1 | 30* | 5 | 7 | 8
COc1cc(/C=C2\C(=O)ON=C2c2ccccc2)cc(Br)c1O | 2 | -1 | 10 | -1 | 43* | -13 | 138* | 139*
CC1=CSC2=NC(=O)/C(=C\c3cccn3-c3ccccc3)C(=N)N12 | 8 | -4 | 4 | 0 | 10 | 1 | nt | nt
Cc1ccc(C)c(C(=O)Nc2nc3ccccc3[nH]2)c1 | 0 | -2 | 0 | 0 | 25* | 0 | 9 | 15
C#CCSc1nc2[nH]ncc2c(=O)[nH]1 | 2 | -3 | 5 | 0 | 33* | -1 | 4 | 5
Cc1cccc(N2CCN(C(=O)c3ccc4c(c3)NC(=O)C(CSCc3cccc(F)c3)N4)CC2C)c1 (stereo not given) | 81* | 0 | 33 | 0 | 98* | -5 | 99* | 110*
c1ccc2cc(C3OCC4(CCCC4)CO3)ccc2c1 | 4 | nt | -5 | 0 | nt | nt | nt | nt
CSc1nsc(/C=C/Nc2ccc(C)cc2)c1C#N | 96 | -2 | 17 | 0 | 31* | -2 | 50* | 59*
CC(=O)Nc1ccc(/C=C2\Sc3ccccc3C2=O)cc1 | 4 | 2 | -2 | 1 | 35* | -4 | 41* | 46*
O=C(O)c1cc(-c2ccco2)nn1-c1cccc(Cl)c1 | -41 | 9 | 26 | 0 | 29* | 3 | 25* | 32*
COc1cc(Cl)ccc1NC(=S)N(CCN(C)C)C(C)c1ccncc1 (stereo not given) | 4 | 3 | 2 | 0 | 0 | 5 | nt | nt
COc1ccc(C(=O)N2CCC(C)(C(=O)NS(=O)(=O)C3CC3)C2)cc1F (stereo not given) | 4 | nt | 2 | 0 | nt | nt | nt | nt
CCc1cc(Cn2nc(-c3ccccc3)cc2C(=O)NCc2cccc(C(F)(F)F)c2)on1 | 0 | 1 | -1 | 1 | 1 | -1 | nt | nt
O=C(COC(=O)Cc1ccsc1)Nc1cccc(F)c1 | 1 | 4 | 0 | 0 | nt | 1 | nt | nt
Nc1c(Cl)cc2c(c1Oc1ccccc1)C(=O)c1ccccc1C2=O | 23 | 4 | 11 | -1 | 25* | 1 | 30* | 41*
CCc1nnc(NC(=O)CSc2sc3c(O)cc(=O)[nH]c3c2C#N)s1 | -35 | -1 | 30 | 0 | 49* | -1 | 14 | 18
COc1ccc(-c2c/c(=N\c3nc(-c4ccccc4)c(C)s3)c3ccccc3o2)cc1O | 12 | 3 | 0 | -1 | 27* | -2 | 22 | 31*
O=C(NCC(c1ccco1)N1CCCCC1)c1ccc(S(=O)(=O)Nc2ccccc2)cc1 (stereo not given) | 3 | 1 | -2 | 0 | -2 | 0 | nt | nt
CCOc1ccc(N2C(=O)CC(SCc3nc4ccccc4[nH]3)C2=O)cc1 (stereo not given) | 1 | 2 | 1 | 2 | -1 | 1 | nt | nt
SMILES | HNF4A DNA FP | IDE cell inh | CSN inh | TbMetRS inhib | TPT1 inh | IDE cell activ | TPT1 inh confirm | RNase T1 counter
COc1cccc(-n2c(SCC(=O)NCc3ccco3)nnc2-c2c[nH]c3ccccc23)c1 | 1 | 3 | -3 | 5 | -1 | 5 | nt | nt
Cc1ccc(/C=C2\Sc3ccccc3C2=O)s1 | -1 | 2 | -2 | 0 | 44* | -6 | 58* | 70*
O=C(O)CC12CC3CC(C1)CC(n1ncc(NCC4CCCO4)c(Cl)c1=O)(C3)C2 (stereo not given) | 0 | -1 | 1 | -1 | -1 | -1 | nt | nt
CCCCn1c(-c2csc(C(C)C)c2)n[nH]c1=S | -2 | 6 | -12 | -1 | 61* | -2 | 6 | 8
COc1ccc(S(=O)(=O)N2CC(O)CC2C(=O)OCc2nc3sc(C)c(C)c3c(=O)[nH]2)cc1 (stereo not given) | 25 | -2 | 25 | 0 | 33* | 6 | 47* | 65*
Nc1c(C(=O)N/N=C/c2ccccc2Cl)oc2nc(-c3ccccc3)cc(-c3ccco3)c12 | 64 | 12 | 2 | 0 | 72* | nt | 92* | 95*
O=C(O)c1ccc(/C=C2\SC(=S)N(NC(=O)c3ccccc3)C2=O)cc1 | 1 | -1 | -6 | 0 | 11 | 0 | nt | nt
COc1ccc(Cl)cc1NC(=O)CN(C)C(=O)c1ccc(-n2cncn2)cc1 | 3 | 2 | -3 | 0 | nt | -1 | nt | nt
CCC(C)Nc1nc(-c2c[nH]c3ccccc23)cs1 (stereo not given) | 17 | 4 | 3 | 0 | 25* | 0 | 23 | 33*
CC1=NOC(=O)/C1=C\c1ccc(-c2cccc(Cl)c2)o1 | 1 | 2 | 9 | -1 | 12 | -2 | nt | nt
COc1cccc(OC)c1C(=O)Nc1ccncc1 | -1 | -7 | 4 | -1 | -4 | 9 | nt | nt
c1ccc(-c2nc(-c3ccco3)n3ccccc23)cc1 | -21 | 4 | 13 | 0 | 28* | -1 | 25* | 30*
COC(=O)N(C)C[C@H]1OCc2cn(nn2)CCCC(=O)N([C@@H](C)CO)C[C@@H]1C | 1 | nt | -4 | -1 | nt | nt | nt | nt
Nc1c(C(=O)N/N=C/c2ccc(F)cc2)oc2nc(-c3ccccc3)cc(-c3ccco3)c12 | 33 | 0 | 10 | -1 | 34* | 7 | 109* | 112*
COc1cccc(CNC(=O)c2cc3c(c(-c4cccc(-c5cccc(C#N)c5)c4)n2)[C@H](CCO)N(S(=O)C(C)(C)C)C3)c1 (stereo not given in full) | 10 | nt | 1 | 0 | nt | nt | nt | nt
O=[N+]([O-])c1ccc(N/N=C/c2ccccc2O)cc1 | 23 | 5 | 11 | 2 | 50* | -5 | 69* | 81*
CC(C)(C)OC(=O)NCc1ccc(NC(=O)c2nc[nH]c2C(=O)NCCCCNC(=O)c2[nH]cnc2C(=O)Nc2ccc(CNC(=O)OC(C)(C)C)cc2)cc1 | 27 | 2 | 6 | 0 | nt | -5 | nt | nt
